What was measured:
[1] = test system: Salmonidae; assay: Binding affinity to salmon testes duplex DNA assessed as thermal transition temperature at 15 uM preincubated for 5 mins at 90 degC followed by cooling at room temperature measured after 4 hrs by UV spectrophotometric analysis in presence of 150 mM K+ (reference value: 86.1 degC)
Procedure, shortened: (§1)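 Salmon testes duplex DNA melting with ligand at 15 μM in 1 cm quartz cells. Buffer was 10 mM potassium phosphate, pH 7.5, with KCl added to give 50 mM K+ (32 mM KCl) or 150 mM K+ (132 mM KCl). Absorbance was read at 260 nm, temperature raised in 0.5 °C increments with 1 min equilibration and 5 s averaging. Ttran was taken from the first-derivative maximum.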

[2] = test system: Salmonidae; assay: Binding affinity to salmon testes duplex DNA assessed as thermal transition temperature at 15 uM preincubated for 5 mins at 90 degC followed by cooling at room temperature measured after 4 hrs by UV spectrophotometric analysis in presence of 50 mM K+ (reference value: 78.2 degC); procedure, shortened: as §1
[3] = species on record: Homo sapiens; assay: Binding affinity to human d(TTAGGG)4 assessed as thermal transition temperature at 20 uM preincubated for 5 mins at 90 degC followed by cooling at room temperature measured after 4 hrs by UV spectrophotometric analysis in presence of 150 mM K+ (reference value: 63.1 degC)
Procedure, shortened: (§2)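 UV melting of human telomeric d(TTAGGG)4 at 5 μM strand (120 μM nucleotide), with ligand at 20 μM. Before use, DNA was heated 5 min at 90 °C and cooled slowly to room temperature over 4 h. Buffer was 10 mM potassium phosphate, pH 7.5, with KCl added to give 50 mM K+ (32 mM KCl) or 150 mM K+ (132 mM KCl). Absorbance was read at 295 nm in 0.5 °C steps with 1 min equilibration. Ttran was taken from the first-derivative minimum.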

[4] = Cytotoxicity against human KBH5.0 cells overexpressing BCRP after 4 days by MTT assay; type: functional, cell-based; details: KBH5.0 cell, 96 h
Procedure, shortened: (§3)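 Cells were grown in suspension in RPMI with 10% heat-inactivated FBS, 2 mM L-glutamine, penicillin and streptomycin at 37 °C, 5% CO2. Drug exposure was continuous for 4 days across a concentration range, with a drug-free control. IC50 came from at least two experiments in six replicate wells.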

[5] = Cytotoxicity against human RPMI8402 cells after 4 days by MTT assay; type: functional, cell-based; details: RPMI 8402, 96 h
[6] = species on record: Homo sapiens; assay: Binding affinity to human d(TTAGGG)4 assessed as thermal transition temperature at 20 uM preincubated for 5 mins at 90 degC followed by cooling at room temperature measured after 4 hrs by UV spectrophotometric analysis in presence of 50 mM K+ (reference value: 55.3 degC); procedure, shortened: as §2
[7] = Cytotoxicity against human KBV1 cells overexpressing MDR1 after 4 days by MTT assay; type: functional, cell-based; details: KB-V1, 96 h; procedure, shortened: as §3
[8] = Cytotoxicity against wild type human KB-3-1 cells after 4 days by MTT assay; type: functional, cell-based; details: KB 3-1, 96 h; procedure, shortened: as §3
[9] = test system: MDA-MB-435; assay: Antitumor activity against human MDA-MB-435 cells xenografted in athymic nude NCr mouse assessed as tumor growth inhibition at 14 to 31 mg/kg, ip administered 3 times per week for 3 weeks followed by 42 mg/kg, ip dose for 3 times per week for last 10 days measured 2 times per week during compound administration relative to control; type: functional
[10] = test system: Mus musculus; assay: Toxicity in athymic nude NCr mouse xenografted with human MDA-MB-435 cells administered as ip for 3 times per week for 4 weeks measured 2 times per week during compound administration; type: organism-based; details: in vivo, 672 h

| T [1] [°C] | T [2] [°C] | T [3] [°C] | T [6] [°C] | Compound | IC50 [4] [µM] | IC50 [5] [µM] | IC50 [7] [µM] | IC50 [8] [µM] | T/C [9] [%] | Activity [10] |
| --- | --- | --- | --- | --- | --- | --- | --- | --- | --- | --- |
| 86.7 | 78.2 | 67.3 | 60.1 | O=C1CNC(=O)c2coc(n2)-c2coc(n2)-c2cccc(c2)-c2cccc(c2)-c2nc(co2)-c2nc(co2)CN1 | > 10 | 2.5 | > 10 | 2.3 | – | – |
| 86.5 | 78.3 | 64.2 | 57.7 | CC(C)(C)OC(=O)NCC[C@@H]1NC(=O)c2coc(n2)-c2coc(n2)-c2cccc(c2)-c2cccc(c2)-c2nc(co2)-c2nc(co2)CNC1=O | 6 | 3.5 | > 10 | > 10 | – | – |
| 86.8 | 78.7 | 91.2 | 91.2 | CN(C)CCc1cc2cc(c1)CNC(=O)c1coc(n1)-c1coc(n1)-c1cccc(n1)-c1nc(co1)-c1nc(co1)C(=O)NC2 | > 10 | 0.18 | > 10 | 0.04 | – | – |
| 86.2 | 78.2 | 67.2 | 61.7 | CC(C)[C@@H]1NC(=O)c2coc(n2)-c2coc(n2)-c2cccc(c2)-c2cccc(c2)-c2nc(co2)-c2nc(co2)CNC1=O | 10 | – | 6.5 | 5 | – | – |
| 86.7 | 79.1 | 73.7 | 63.7 | CN(C)CC[C@@H]1NC(=O)c2coc(n2)-c2coc(n2)-c2cccc(c2)-c2cccc(c2)-c2nc(co2)-c2nc(co2)CNC1=O | > 10 | 6.5 | > 10 | 3.5 | – | – |
| – | – | – | – | CC(C)[C@@H]1NC(=O)c2coc(n2)-c2coc(n2)-c2coc(n2)[C@H](C(C)C)NC(=O)c2coc(n2)-c2coc(n2)-c2coc1n2 [HEXAOXAZOLE DIVALINE] | 0.5 | 0.41 | > 10 | 0.3 | – | – |
| 85.7 | 77.2 | 64.7 | 58.1 | O=C1N[C@@H](Cc2ccccc2)C(=O)NCc2coc(n2)-c2coc(n2)-c2cccc(c2)-c2cccc(c2)-c2nc(co2)-c2nc1co2 | > 10 | > 10 | > 10 | > 10 | – | – |
| 86.7 | 78.2 | 92.2 | 92.7 | CC(C)[C@@H]1NC(=O)c2coc(n2)-c2coc(n2)-c2coc(n2)[C@H](CCN(C)C)NC(=O)c2coc(n2)-c2coc(n2)-c2coc1n2 | 0.03 | 0.07 | 5 | – | 21.6 | <= 45 mg kg-1 |
| 87.1 | 81.1 | 77.7 | 68.2 | NCC[C@@H]1NC(=O)c2coc(n2)-c2coc(n2)-c2cccc(c2)-c2cccc(c2)-c2nc(co2)-c2nc(co2)CNC1=O | > 10 | 7 | > 10 | 4 | – | – |

| Compound | T [1] [°C] | T [2] [°C] | T [3] [°C] | T [6] [°C] | IC50 [4] [µM] | IC50 [5] [µM] | IC50 [7] [µM] | IC50 [8] [µM] | T/C [9] [%] | Activity [10] |
| --- | --- | --- | --- | --- | --- | --- | --- | --- | --- | --- |
| CC(C)[C@@H]1NC(=O)c2coc(n2)-c2coc(n2)-c2coc(n2)C/C=C/c2coc(n2)-c2coc(n2)-c2coc1n2 | 86.2 | 78.2 | 93.2 | 92.2 | 0.04 | 0.03 | 3.3 | – | – | – |

Source: ChEMBL document CHEMBL2412965, “Macrocyclic biphenyl tetraoxazoles: synthesis, evaluation as G-quadruplex stabilizers and cytotoxic activity” (Bioorg Med Chem, 2013)
